{"source": "ChEMBL document CHEMBL2176929", "about": "“Hepatoprotective iridoid glycosides from the roots of Rehmannia glutinosa” (J Nat Prod, 2012)", "key": {"HCT-8": {"system": "HCT-8", "assay": "Cytotoxicity against human HCT8 cells after 4 days by MTT assay", "type": "functional, cell-based", "settings": "HCT-8, 96 h"}, "A2780": {"system": "A2780", "assay": "Cytotoxicity against human A2780 cells after 4 days by MTT assay", "type": "functional, cell-based", "settings": "A2780, 96 h"}, "A549": {"system": "A549", "assay": "Cytotoxicity against human A549 cells after 4 days by MTT assay", "type": "functional, cell-based", "settings": "A549, 96 h"}, "Bel-7402": {"system": "Bel-7402", "assay": "Cytotoxicity against human Bel7402 cells after 4 days by MTT assay", "type": "functional, cell-based", "settings": "Bel-7402, 96 h"}, "BGC-823": {"system": "BGC-823", "assay": "Cytotoxicity against human BGC823 cells after 4 days by MTT assay", "type": "functional, cell-based", "settings": "BGC-823, 96 h"}, "L02": {"system": "L02", "assay": "Hepatoprotective activity in D-galactosamine-treated human HL7702 cells assessed as survival rate at 10 uM preincubated for 1 hr prior to D-galactosamine challenge measured after 24 hrs by MTT assay relative to normal cell", "type": "functional", "settings": "read-out: Survival", "in_short": "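HL-7702 cells, 2 × 10^4 per well in RPMI 1640 with 10% fetal calf serum, penicillin and streptomycin, precultured 24 h at 37 °C, 5% CO2. Test samples added in fresh medium for 1 h, then 25 mM D-galactosamine for 24 h. MTT 0.5 mg/mL, 4 h; formazan dissolved in DMSO, OD at 492 nm. Bicyclol 10 μM positive control; means ± SD, n = 3.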"}, "[1]": {"assay": "Hepatoprotective activity in human HL7702 cells assessed as inhibition of D-galactosamine-induced cell damage at 10 uM preincubated for 1 hr prior to D-galactosamine challenge measured after 24 hrs by MTT assay relative to untreated control", "type": "functional", "settings": "L02", "in_short": "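HL-7702 cells, 2 × 10^4 per well in RPMI 1640 with 10% FCS and penicillin/streptomycin, precultured 24 h at 37 °C in 5% CO2. Pretreated 1 h with samples (10 μM) or bicyclol (10 μM, positive control) in fresh medium, then given 25 mM D-galactosamine for 24 h. Medium removed, 0.5 mg/mL MTT for 4 h, formazan dissolved in DMSO, OD read at 492 nm. Inhibition (%) calculated by formula. Mean ± SD, n = 3 (normal/control n = 6).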"}}, "data": [{"smiles": "COc1cc([C@@H]2Oc3c(O)cc(/C=C/C(=O)O[C@@H]4C[C@](C)(O)[C@H]5[C@H](O[C@@H]6O[C@H](CO)[C@@H](O)[C@H](O)[C@H]6O)OC=C[C@H]54)cc3[C@H]2CO)ccc1O", "note": "[REHMAGLUTOSIDE E]", "values": [{"measurement": "IC50", "setting": "HCT-8", "result": "> 10", "unit": "µM"}, {"measurement": "IC50", "setting": "A2780", "result": "> 10", "unit": "µM"}, {"measurement": "IC50", "setting": "A549", "result": "> 10", "unit": "µM"}, {"measurement": "IC50", "setting": "Bel-7402", "result": "> 10", "unit": "µM"}, {"measurement": "IC50", "setting": "BGC-823", "result": "> 10", "unit": "µM"}]}, {"smiles": "CC(/C=C/[C@@]1(O)C(C)(C)CC[C@@H](O)[C@@]1(C)O)=C\\C(=O)O[C@@H]1C[C@](C)(O)[C@H]2[C@H](O[C@@H]3O[C@H](CO)[C@@H](O)[C@H](O)[C@H]3O)OC=C[C@H]21", "note": "[REHMAGLUTOSIDE H]", "values": [{"measurement": "IC50", "setting": "HCT-8", "result": "> 10", "unit": "µM"}, {"measurement": "IC50", "setting": "A2780", "result": "> 10", "unit": "µM"}, {"measurement": "IC50", "setting": "A549", "result": "> 10", "unit": "µM"}, {"measurement": "IC50", "setting": "Bel-7402", "result": "> 10", "unit": "µM"}, {"measurement": "IC50", "setting": "BGC-823", "result": "> 10", "unit": "µM"}]}, {"smiles": "C[C@]1(O)C[C@@H](OC(=O)CCc2cc(O)ccn2)[C@@H]2C=CO[C@@H](O[C@@H]3O[C@H](CO)[C@@H](O)[C@H](O)[C@H]3O)[C@@H]21", "note": "[REHMAGLUTOSIDE D]", "values": [{"measurement": "IC50", "setting": "HCT-8", "result": "> 10", "unit": "µM"}, {"measurement": "IC50", "setting": "A2780", "result": "> 10", "unit": "µM"}, {"measurement": "IC50", "setting": "A549", "result": "> 10", "unit": "µM"}, {"measurement": "IC50", "setting": "Bel-7402", "result": "> 10", "unit": "µM"}, {"measurement": "IC50", "setting": "BGC-823", "result": "> 10", "unit": "µM"}]}, {"smiles": "C[C@]1(O)C[C@@H](OC(=O)/C=C/c2ccccc2)[C@@H]2C=CO[C@@H](O[C@@H]3O[C@H](CO)[C@@H](O)[C@H](O)[C@H]3O)[C@@H]21", "note": "[REHMAGLUTOSIDE A]", "values": [{"measurement": "IC50", "setting": "HCT-8", "result": "> 10", "unit": "µM"}, {"measurement": "IC50", "setting": "A2780", "result": "> 10", "unit": "µM"}, {"measurement": "IC50", "setting": "A549", "result": "> 10", "unit": "µM"}, {"measurement": "IC50", "setting": "Bel-7402", "result": "> 10", "unit": "µM"}, {"measurement": "IC50", "setting": "BGC-823", "result": "> 10", "unit": "µM"}]}, {"smiles": "COc1cc(C(=O)O[C@@H]2C[C@](C)(O)[C@H]3[C@H](O[C@@H]4O[C@H](CO)[C@@H](O)[C@H](O)[C@H]4O)OC=C[C@H]32)cc(OC)c1O[C@@H]1O[C@@H](C)[C@H](O)[C@@H](O)[C@H]1O", "note": "[REHMAGLUTOSIDE C]", "values": [{"measurement": "IC50", "setting": "HCT-8", "result": "> 10", "unit": "µM"}, {"measurement": "viability at 10 µM", "setting": "L02", "result": 71, "unit": "%"}, {"measurement": "IC50", "setting": "A2780", "result": "> 10", "unit": "µM"}, {"measurement": "IC50", "setting": "A549", "result": "> 10", "unit": "µM"}, {"measurement": "inhibition at 10 µM", "setting": "[1]", "result": 33.6, "unit": "%"}, {"measurement": "IC50", "setting": "Bel-7402", "result": "> 10", "unit": "µM"}, {"measurement": "IC50", "setting": "BGC-823", "result": "> 10", "unit": "µM"}]}, {"smiles": "CC(/C=C/[C@@]1(O)C(C)(C)CCC[C@@]1(C)O)=C\\C(=O)O[C@@H]1C[C@](C)(O)[C@H]2[C@H](O[C@@H]3O[C@H](CO)[C@@H](O)[C@H](O)[C@H]3O)OC=C[C@H]21", "note": "[REHMAGLUTOSIDE F]", "values": [{"measurement": "IC50", "setting": "HCT-8", "result": "> 10", "unit": "µM"}, {"measurement": "IC50", "setting": "A2780", "result": "> 10", "unit": "µM"}, {"measurement": "IC50", "setting": "A549", "result": "> 10", "unit": "µM"}, {"measurement": "IC50", "setting": "Bel-7402", "result": "> 10", "unit": "µM"}, {"measurement": "IC50", "setting": "BGC-823", "result": "> 10", "unit": "µM"}]}, {"smiles": "C[C@]1(O)C[C@@H](O)[C@@H]2C=CO[C@@H](O[C@@H]3O[C@H](CO[C@H]4C[C@H]5[C@@H]([C@@H](O[C@@H]6O[C@H](CO)[C@@H](O)[C@H](O)[C@H]6O)O4)[C@](C)(O)C[C@@H]5O)[C@@H](O)[C@H](O)[C@H]3O)[C@@H]21", "note": "[REHMAGLUTOSIDE J]", "values": [{"measurement": "IC50", "setting": "HCT-8", "result": "> 10", "unit": "µM"}, {"measurement": "viability at 10 µM", "setting": "L02", "result": 67.3, "unit": "%"}, {"measurement": "IC50", "setting": "A2780", "result": "> 10", "unit": "µM"}, {"measurement": "IC50", "setting": "A549", "result": "> 10", "unit": "µM"}, {"measurement": "inhibition at 10 µM", "setting": "[1]", "result": 25.2, "unit": "%"}, {"measurement": "IC50", "setting": "Bel-7402", "result": "> 10", "unit": "µM"}, {"measurement": "IC50", "setting": "BGC-823", "result": "> 10", "unit": "µM"}]}, {"smiles": "COc1cc(C(=O)O[C@@H]2C[C@](C)(O)[C@H]3[C@H](O[C@@H]4O[C@H](CO)[C@@H](O)[C@H](O)[C@H]4O)OC=C[C@H]32)ccc1O[C@@H]1O[C@H](CO)[C@@H](O)[C@H](O)[C@H]1O", "note": "[REHMAGLUTOSIDE B]", "values": [{"measurement": "IC50", "setting": "HCT-8", "result": "> 10", "unit": "µM"}, {"measurement": "IC50", "setting": "A2780", "result": "> 10", "unit": "µM"}, {"measurement": "IC50", "setting": "A549", "result": "> 10", "unit": "µM"}, {"measurement": "IC50", "setting": "Bel-7402", "result": "> 10", "unit": "µM"}, {"measurement": "IC50", "setting": "BGC-823", "result": "> 10", "unit": "µM"}]}, {"smiles": "COC(=O)c1cc(OC)c2c(c1-c1c(CO)cc(OC)c3c1OCO3)OCO2", "note": "[BICYCLOL]", "values": [{"measurement": "viability at 10 µM", "setting": "L02", "result": 63.6, "unit": "%"}, {"measurement": "inhibition at 10 µM", "setting": "[1]", "result": 16.7, "unit": "%"}]}, {"smiles": "C[C@]1(O)C[C@@H](O)[C@@H]2C=CO[C@@H](O[C@@H]3O[C@H](CO[C@@H]4C[C@H]5[C@@H]([C@@H](O[C@@H]6O[C@H](CO)[C@@H](O)[C@H](O)[C@H]6O)O4)[C@](C)(O)C[C@@H]5O)[C@@H](O)[C@H](O)[C@H]3O)[C@@H]21", "note": "[REHMAGLUTOSIDE K]", "values": [{"measurement": "IC50", "setting": "HCT-8", "result": "> 10", "unit": "µM"}, {"measurement": "viability at 10 µM", "setting": "L02", "result": 71.8, "unit": "%"}, {"measurement": "IC50", "setting": "A2780", "result": "> 10", "unit": "µM"}, {"measurement": "IC50", "setting": "A549", "result": "> 10", "unit": "µM"}, {"measurement": "inhibition at 10 µM", "setting": "[1]", "result": 35.5, "unit": "%"}, {"measurement": "IC50", "setting": "Bel-7402", "result": "> 10", "unit": "µM"}, {"measurement": "IC50", "setting": "BGC-823", "result": "> 10", "unit": "µM"}]}, {"smiles": "CC(/C=C/[C@@]1(O)C(C)(C)C[C@H](O)C[C@@]1(C)O)=C\\C(=O)O[C@@H]1C[C@](C)(O)[C@H]2[C@H](O[C@@H]3O[C@H](CO)[C@@H](O)[C@H](O)[C@H]3O)OC=C[C@H]21", "note": "[REHMAGLUTOSIDE G]", "values": [{"measurement": "IC50", "setting": "HCT-8", "result": "> 10", "unit": "µM"}, {"measurement": "viability at 10 µM", "setting": "L02", "result": 73.2, "unit": "%"}, {"measurement": "IC50", "setting": "A2780", "result": "> 10", "unit": "µM"}, {"measurement": "IC50", "setting": "A549", "result": "> 10", "unit": "µM"}, {"measurement": "inhibition at 10 µM", "setting": "[1]", "result": 38.7, "unit": "%"}, {"measurement": "IC50", "setting": "Bel-7402", "result": "> 10", "unit": "µM"}, {"measurement": "IC50", "setting": "BGC-823", "result": "> 10", "unit": "µM"}]}, {"smiles": "CC(/C=C/[C@@]1(O)C(C)(C)CCC[C@@]1(C)O[C@@H]1O[C@H](CO)[C@@H](O)[C@H](O)[C@H]1O)=C\\C(=O)O[C@@H]1C[C@](C)(O)[C@H]2[C@H](O[C@@H]3O[C@H](CO)[C@@H](O)[C@H](O)[C@H]3O)OC=C[C@H]21", "note": "[REHMAGLUTOSIDE I]", "values": [{"measurement": "IC50", "setting": "HCT-8", "result": "> 10", "unit": "µM"}, {"measurement": "viability at 10 µM", "setting": "L02", "result": 68.6, "unit": "%"}, {"measurement": "IC50", "setting": "A2780", "result": "> 10", "unit": "µM"}, {"measurement": "IC50", "setting": "A549", "result": "> 10", "unit": "µM"}, {"measurement": "inhibition at 10 µM", "setting": "[1]", "result": 28.2, "unit": "%"}, {"measurement": "IC50", "setting": "Bel-7402", "result": "> 10", "unit": "µM"}, {"measurement": "IC50", "setting": "BGC-823", "result": "> 10", "unit": "µM"}]}]}
